Test results as given in ChEMBL document CHEMBL4014285, “Novel, highly potent systemic glucokinase activators for the treatment of Type 2 Diabetes Mellitus” (Bioorg Med Chem Lett, 2017).
In brackets after ≈: the same amount, converted by molar mass. Activity calls are given as the source filed them. The rule behind the calls is not given here.

Tests used:
[1] = biological target: T1, Hexokinase-4 (Homo sapiens) (UniProt P35557); assay: Activation of recombinant human glucokinase assessed as conversion of D-glucose to D-glucose-6-phosphate in presence of 2.5 mM glucose by G6PDH coupled spectrophotometric assay relative to control
T1 sequence (whole entry): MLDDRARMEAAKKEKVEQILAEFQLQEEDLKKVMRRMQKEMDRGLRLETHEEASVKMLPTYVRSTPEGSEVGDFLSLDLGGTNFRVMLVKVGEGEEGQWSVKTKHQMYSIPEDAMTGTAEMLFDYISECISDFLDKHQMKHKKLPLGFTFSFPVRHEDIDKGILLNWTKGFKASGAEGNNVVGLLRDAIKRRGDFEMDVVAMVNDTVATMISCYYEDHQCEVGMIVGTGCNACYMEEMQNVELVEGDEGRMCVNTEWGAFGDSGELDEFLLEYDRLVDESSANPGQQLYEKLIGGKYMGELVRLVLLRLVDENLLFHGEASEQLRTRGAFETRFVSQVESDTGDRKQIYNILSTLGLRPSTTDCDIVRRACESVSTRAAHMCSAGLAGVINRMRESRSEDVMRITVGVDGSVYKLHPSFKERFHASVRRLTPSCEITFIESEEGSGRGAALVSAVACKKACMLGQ
Method in brief: (§1)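 Recombinant human GK; ATP-dependent D-glucose-6-phosphate formation from D-glucose at 2.5 or 10 mM, read by continuous glucose-6-phosphate dehydrogenase coupled spectrophotometry. Activators titrated at 1% DMSO final, DMSO as control. EC50 = concentration giving half of maximal increase in product formation; maximum activity expressed as percent velocity increase vs DMSO at saturating activator. Single titration.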

[2] = biological target: T2, Hexokinase-4 (Rattus norvegicus, UniProt P17712); assay: Activation of glucokinase in primary rat hepatocytes assessed as increase in D-2-deoxyglucose-6-phosphate level in presence of D-2-deoxyglucose by HILIC LC-MS method; assay type: cell-based
T2 sequence (P17712 whole entry): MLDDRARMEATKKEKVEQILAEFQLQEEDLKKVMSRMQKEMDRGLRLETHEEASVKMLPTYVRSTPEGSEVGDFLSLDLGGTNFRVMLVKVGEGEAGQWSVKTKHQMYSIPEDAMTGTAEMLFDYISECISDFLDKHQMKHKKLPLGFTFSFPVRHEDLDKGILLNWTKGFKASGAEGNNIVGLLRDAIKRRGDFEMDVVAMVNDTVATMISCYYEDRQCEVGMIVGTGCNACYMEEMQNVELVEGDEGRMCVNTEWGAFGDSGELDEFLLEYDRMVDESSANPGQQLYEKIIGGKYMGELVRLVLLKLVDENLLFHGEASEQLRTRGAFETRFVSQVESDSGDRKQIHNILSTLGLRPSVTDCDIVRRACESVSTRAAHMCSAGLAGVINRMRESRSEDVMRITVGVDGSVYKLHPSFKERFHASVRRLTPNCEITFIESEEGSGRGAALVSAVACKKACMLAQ
Method in brief: (§2)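 GKACA cell assay in rat INS-1 Clone-13 insulinoma cells or freshly isolated primary rat hepatocytes; intracellular D-2-deoxyglucose-6-phosphate formed from exogenous D-2-deoxyglucose quantified by HILIC LC-MS; EC50 from a single titration.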

[3] = biological target: T1, Hexokinase-4 (Homo sapiens); assay: Activation of recombinant human glucokinase assessed as conversion of D-glucose to D-glucose-6-phosphate in presence of 10 mM glucose by G6PDH coupled spectrophotometric assay relative to control; method in brief: as §1
[4] = biological target: T2, Hexokinase-4; assay: Activation of glucokinase in rat INS-1 cells assessed as increase in D-2-deoxyglucose-6-phosphate level in presence of D-2-deoxyglucose by HILIC LC-MS method; assay type: cell-based; method in brief: as §2
[5] = biological target: T3, Hexokinase-4 (Homo sapiens, UniProt P35557); assay: Activation of recombinant human glucokinase assessed as conversion of D-glucose to D-glucose-6-phosphate in presence of 2.5 mM glucose by G6PDH coupled spectrophotometric assay; method in brief: as §1
T3 sequence (P35557 whole entry): T1 sequence (whole entry)

[6] = biological target: T3, Hexokinase-4; assay: Activation of recombinant human glucokinase assessed as conversion of D-glucose to D-glucose-6-phosphate in presence of 10 mM glucose by G6PDH coupled spectrophotometric assay; method in brief: as §1
[7] = Solubility of the compound at pH 7; assay type: physicochemical; settings: buffer
[8] = Solubility of the compound at pH 2; assay type: physicochemical; settings: buffer
[9] = species on record: Rattus norvegicus; assay: Dose normalized Cmax in rat; assay type: ADME; settings: in vivo
[10] = Stability of compound in human liver microsomes assessed as compound remaining at 1 uM measured after 30 mins; assay type: ADME, microsome; settings: read-out: Stability
Method in brief: (§3)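 Human or rat liver microsome preparations incubated with compound; percent parent remaining after 30 min.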

[11] = Oral bioavailability in rat; assay type: ADME, organism-based; settings: in vivo
[12] = Total drug level in HFD-fed C57BL/6 mouse plasma at 0.01 mg/kg, po measured at 4 hrs post dose; assay type: ADME, organism-based
Method in brief: (§4)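 3-week high fat diet-fed C57BL/6 mice given 0.01, 0.03 or 0.10 mg/kg orally; total (bound plus unbound) drug concentration in plasma sampled 4 h after dosing.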

[13] = Volume of distribution at steady state in rat; assay type: ADME; settings: in vivo, read-out: Vdss
[14] = Total drug level in HFD-fed C57BL/6 mouse plasma at 0.03 mg/kg, po measured at 4 hrs post dose; assay type: ADME, organism-based; method in brief: as §4
[15] = species on record: Rattus norvegicus; assay: Dose normalized AUC in rat; assay type: ADME; settings: in vivo
[16] = Unbound fraction in human plasma; assay type: ADME, cell-free
Method in brief: (§5)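 Unbound fraction determined in 100% human or C57BL/6 mouse plasma.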

[17] = Apparent permeability in MDCK cells; assay type: ADME, cell-based, Canis lupus familiaris; settings: dog
[18] = Stability of compound in rat liver microsomes assessed as compound remaining at 1 uM measured after 30 mins; assay type: ADME, microsome; settings: read-out: Stability; method in brief: as §3
[19] = Unbound fraction in C57BL/6 mouse plasma; assay type: ADME, cell-free; method in brief: as §5
[20] = Apparent permeability in pig LLC-PK1 cells; assay type: ADME, cell-based, Sus scrofa
[21] = Half life in rat; assay type: ADME; settings: in vivo
[22] = Clearance in rat; assay type: ADME; settings: in vivo
[23] = test system: Plasma; assay: Total drug level in po dosed HFD-fed C57BL/6 mouse plasma measured at 4 hrs post dose; assay type: ADME, organism-based; settings: in vivo; method in brief: as §4
[24] = Total drug level in HFD-fed C57BL/6 mouse plasma at 0.10 mg/kg, po measured at 4 hrs post dose; assay type: ADME, organism-based; settings: 0.1 mg/kg; method in brief: as §4
[25] = Mean residence time in rat; assay type: ADME; settings: in vivo
[26] = test system: Mus musculus; assay: Antidiabetic activity in HFD-fed C57BL/6 mouse assessed as decrease in blood glucose level at 0.03 mg/kg, po measured after 30 mins; assay type: functional, organism-based
Method in brief: (§6)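 C57BL/6 mice fed high fat diet for 3 weeks, baseline blood glucose ~200 mg/dl, dosed orally at 0.01, 0.03 and 0.1 mg/kg. Blood glucose followed from 30 min through 4 h post dose, with blood glucose AUC over the period; plasma insulin also measured.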

[27] = test system: Mus musculus; assay: Antidiabetic activity in HFD-fed C57BL/6 mouse assessed as reduction in blood glucose AUC at 0.03 to 0.1 mg/kg, po measured at 4 hrs post dose; assay type: functional, organism-based; method in brief: as §6
[28] = test system: Mus musculus; assay: Antidiabetic activity in HFD-fed C57BL/6 mouse assessed as increase in plasma insulin level at 0.03 to 0.1 mg/kg, po; assay type: functional, organism-based; method in brief: as §6

%max [1] [%]	EC50 [2] [nM]	%max [3] [%]	EC50 [4] [nM]	EC50 [5] [nM]	EC50 [6] [nM]	SMILES	other results
–	16	–	21	4.5	3.8	Cc1cnc(-c2cc3cc(Oc4ccc(S(C)(=O)=O)nc4)c(C4CCC(=O)N4C)cc3[nH]2)s1 (single isomer, unassigned) [listing 1 of 2 here]	–
784	–	193	–	–	–	CN1C(=O)CCC1c1cc2[nH]c(-c3ccccn3)cc2cc1Oc1ccc(S(C)(=O)=O)nc1 (single isomer, unassigned; ent-1) [listing 2 of 2 here]	Activity [26]: Active; Activity [27]: Active; Activity [28]: Active
–	93	–	33	4.2	0.8	CN1C(=O)CCC1c1cc2[nH]c(-c3ccccn3)cc2cc1Oc1ccc(S(C)(=O)=O)nc1 (stereo in doubt; 1-en) [listing 1 of 2 here]	–
–	77	–	37	5.5	1	Cc1cnc(-c2cc3cc(Oc4ccc(S(C)(=O)=O)nc4)c(C4CCC(=O)N4C)cc3[nH]2)s1 (stereo in doubt; 2-en) [listing 1 of 2 here]	–
–	23	–	7.2	4.5	4.2	CN1C(=O)CCC1c1cc2[nH]c(-c3cnccn3)cc2cc1Oc1ccc(S(C)(=O)=O)nc1 (stereo in doubt; 3) [listing 1 of 2 here]	–
713	–	188	–	–	–	CN1C(=O)CCC1c1cc2[nH]c(-c3cnccn3)cc2cc1Oc1ccc(S(C)(=O)=O)nc1 (stereo in doubt; 3) [listing 2 of 2 here]	–
577	–	155	–	–	–	CN1C(=O)CCC1c1cc2[nH]c(-c3cnccn3)cc2cc1Oc1ccc(S(C)(=O)=O)nc1 (stereo in doubt; 3-en) [listing 2 of 2 here]	–
581	–	132	–	–	–	CN1C(=O)CCC1c1cc2[nH]c(-c3ccc(C(C)(C)O)cn3)cc2cc1Oc1ccc(S(C)(=O)=O)nc1 (stereo in doubt; 4-en) [listing 2 of 2 here]	–
764	–	174	–	–	–	CN1C(=O)CCC1c1cc2[nH]c(-c3ccc(C(F)(F)F)cn3)cc2cc1Oc1ccc(S(C)(=O)=O)nc1 (stereo in doubt; 5) [listing 2 of 2 here]	–

Second part, the molecule before the results:

SMILES	%max [1] [%]	EC50 [2] [nM]	%max [3] [%]	EC50 [4] [nM]	EC50 [5] [nM]	EC50 [6] [nM]	other results
CCOC(=O)c1ccc(Oc2cc3cc(-c4ccc(C(F)(F)F)cn4)[nH]c3cc2C2CCC(=O)N2C)cc1 (stereo not drawn)	452	232	123	22	4.8	9.2	–
CCS(=O)(=O)c1ccc(Oc2cc3cc(-c4ccc(C(F)(F)F)cn4)[nH]c3cc2C2CCC(=O)N2C)cc1 (stereo not drawn)	602	174	158	1.7	2	1.4	–
CN1C(=O)CCC1c1cc2[nH]c(-c3ccc(C(F)(F)F)cn3)cc2cc1Oc1ccc(C(=O)O)cc1 (stereo not drawn)	683	728	179	2110	24	9.6	solubility [7]: 113 µM (≈ 56 µg/mL); solubility [8]: 5 µM (≈ 2.48 µg/mL)
COC(=O)c1ccc(-c2cc3cc(Oc4ccc(S(C)(=O)=O)nc4)c(C4CCC(=O)N4C)cc3[nH]2)nc1 (racemic)	739	20	184	7.8	8.2	3.4	–
Cc1cnc(-c2cc3cc(Oc4ccc(S(C)(=O)=O)nc4)c(C4CCC(=O)N4C)cc3[nH]2)s1 (single isomer, unassigned) [listing 2 of 2 here]	620	–	168	–	–	–	–
CN1C(=O)CCC1c1cc2[nH]c(-c3ccccn3)cc2cc1Oc1ccc(S(C)(=O)=O)nc1 (single isomer, unassigned; ent-1) [listing 1 of 2 here]	–	7.5	–	0.9	3.7	2.4	Cmax/dose [9]: 0.235 µM·kg/mg; remaining at 0.5 h, 1 µM [10]: 75%; bioavailability [11]: 30%; concentration at 4 h [12]: 3.8 nM; Vd [13]: 3.05 L/kg; concentration at 4 h [14]: 12 nM; AUC/dose [15]: 0.59 µM·kg·h/mg; fraction unbound [16]: 0.087; Papp [17]: 40 ×10⁻⁶ cm/s; remaining at 0.5 h, 1 µM [18]: 79%; fraction unbound [19]: 0.072; solubility [7]: 142 µM (≈ 65.7 µg/mL); Papp [20]: 40 ×10⁻⁶ cm/s; half-life [21]: 168 min; clearance [22]: 18 mL/min/kg; Drug uptake [23]: Dose-dependent effect; concentration at 4 h [24]: 18 nM; solubility [8]: 194 µM (≈ 89.7 µg/mL); MRT [25]: 2.85 h
CN1C(=O)CCC1c1cc2[nH]c(-c3ccc(C(F)(F)F)cn3)cc2cc1Oc1ccc(S(C)(=O)=O)nc1 (single isomer, unassigned; ent-2) [listing 1 of 2 here]	–	199	–	375	86	31	–
CN1C(=O)CCC1c1cc2[nH]c(-c3ccc(C(F)(F)F)cn3)cc2cc1Oc1ccc(S(C)(=O)=O)nc1 (single isomer, unassigned; ent-2) [listing 2 of 2 here]	583	–	141	–	–	–	–
CN1C(=O)CCC1c1cc2[nH]c(-c3ccccn3)cc2cc1Oc1ccc(S(C)(=O)=O)nc1 (stereo in doubt; 1-en) [listing 2 of 2 here]	628	–	158	–	–	–	–
Cc1cnc(-c2cc3cc(Oc4ccc(S(C)(=O)=O)nc4)c(C4CCC(=O)N4C)cc3[nH]2)s1 (stereo in doubt; 2-en) [listing 2 of 2 here]	482	–	132	–	–	–	–
CN1C(=O)CCC1c1cc2[nH]c(-c3cnccn3)cc2cc1Oc1ccc(S(C)(=O)=O)nc1 (stereo in doubt; 3-en) [listing 1 of 2 here]	–	1510	–	247	48	18	–
CN1C(=O)CCC1c1cc2[nH]c(-c3ccc(C(C)(C)O)cn3)cc2cc1Oc1ccc(S(C)(=O)=O)nc1 (stereo in doubt; 4) [listing 1 of 2 here]	–	5.2	–	3.9	4.8	2.1	–
CN1C(=O)CCC1c1cc2[nH]c(-c3ccc(C(C)(C)O)cn3)cc2cc1Oc1ccc(S(C)(=O)=O)nc1 (stereo in doubt; 4) [listing 2 of 2 here]	739	–	173	–	–	–	–
CN1C(=O)CCC1c1cc2[nH]c(-c3ccc(C(C)(C)O)cn3)cc2cc1Oc1ccc(S(C)(=O)=O)nc1 (stereo in doubt; 4-en) [listing 1 of 2 here]	–	34	–	38	31	9.8	–
CN1C(=O)CCC1c1cc2[nH]c(-c3ccc(C(F)(F)F)cn3)cc2cc1Oc1ccc(S(C)(=O)=O)nc1 (stereo in doubt; 5) [listing 1 of 2 here]	–	2.7	–	2.5	2.4	< 0.85	–
